Measurements as given in ChEMBL document CHEMBL1124029, “Novel DNA groove binding alkylators: design, synthesis, and biological evaluation” (1988).

Columns and labels:
[1] = tested on: Coxsackievirus B4; experiment: Minimum inhibitory concentration required to reduce virus induced cytopathogenicity by 50% against Coxsackie type B4 virus in Vero B cell cultures; assay type: functional; conditions: Enterovirus B
[2] = tested on: FM3A; experiment: Inhibition of proliferation of Murine mammary carcinoma (FM3A) cells was measured; assay type: functional; conditions: Mus musculus, read-out: ID50 (the source's name)
[3] = tested on: Human alphaherpesvirus 2; experiment: Minimum inhibitory concentration required to reduce virus induced cytopathogenicity by 50% against herpes simplex-2 virus in rabbit primary kidney cell cultures; assay type: functional
[4] = tested on: Human alphaherpesvirus 1; experiment: Minimum inhibitory concentration required to reduce virus induced cytopathogenicity by 50% against herpes simplex-1 virus in rabbit primary kidney cell cultures; assay type: functional
[5] = tested on: L1210; experiment: Inhibition of proliferation of Murine Leukemia (L1210) cells was measured; assay type: functional; conditions: Mus musculus, read-out: ID50 (the source's name)
[6] = tested on: MOLT-4F; experiment: Inhibition of proliferation of Human T Lymphoblast (Molt/4F) cells was measured; assay type: functional; conditions: read-out: ID50 (the source's name)
[7] = tested on: NAMALVA; experiment: Inhibition of proliferation of Human B Lymphoblast (Namalva) cells was measured; assay type: functional; conditions: read-out: ID50 (the source's name)
[8] = Minimum inhibitory concentration required to reduce virus induced cytopathogenicity by 50% against para influenza virus in WI-38 cell cultures; assay type: functional
[9] = tested on: Mammalian orthoreovirus 1; experiment: Minimum inhibitory concentration required to reduce virus induced cytopathogenicity by 50% against Reo-1 virus in WI-38 cell cultures; assay type: functional
[10] = tested on: Semliki Forest virus; experiment: Minimum inhibitory concentration required to reduce virus induced forest virus in Vero B cell cultures; assay type: functional
[11] = tested on: Sindbis virus; experiment: Minimum inhibitory concentration required to reduce virus induced cytopathogenicity by 50% against sindbis virus in Vero B cell cultures; assay type: functional
[12] = tested on: Vesicular stomatitis virus; experiment: Minimum inhibitory concentration required to reduce virus induced cytopathogenicity by 50% against Vesicular stomatitis virus in HeLa cell cultures; assay type: functional
[13] = tested on: Hepatoma cell line; experiment: Inhibition of proliferation of Human hepatoma cells was measured; assay type: functional; conditions: read-out: ID50 (the source's name)
[14] = (§1) Minimum cytotoxic concentration required to cause a microscopically detectable alteration of normal cell morphology; assay type: functional
[15] = as §1; assay type: functional; remark: listed apart in the source
[16] = tested on: Raji; experiment: Inhibition of proliferation of Human B Lymphoblast (Raji) cells was measured; assay type: functional; conditions: read-out: ID50 (the source's name)
[17] = tested on: P388; experiment: Percent inhibition of proliferation of Murine Leukemia (P388) cells was measured; assay type: functional, Mus musculus; design: concentration or dose not given beside the values
Summary of the method: (§2)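 Mouse leukemia L1210 cells were grown in McCoy's 5A medium and P388D1 cells in Fischer's medium, each with 10% fetal calf serum. Compounds were dissolved in water, or sonicated and given as a suspension if poorly soluble. Cells were seeded at 1×10^5 per well and grown 72 h at 37 °C in 5% CO2. Viability was read by MTT formazan optical density at 570 nm (reference 630 nm).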

[18] = tested on: Human rhinovirus 1A; experiment: Minimum inhibitory concentration required to reduce virus induced cytopathogenicity by 50% against rhino-1A virus in WI-38 cell cultures; assay type: functional
[19] = tested on: rhinovirus A9; experiment: Minimum inhibitory concentration required to reduce virus induced cytopathogenicity by 50% against rhino-9 virus in WI-38 cell cultures; assay type: functional; conditions: Rhinovirus A
[20] = tested on: L1210; experiment: Percent inhibition of proliferation of Murine Leukemia (L1210) cells was measured; assay type: functional, Mus musculus; design: concentration or dose not given beside the values; summary of the method: as §2
[21] = tested on: Coxsackievirus B4; experiment: Minimum inhibitory concentration required to reduce virus induced cytopathogenicity by 50% against Coxsackie type B4 virus in HeLa cell cultures; assay type: functional; conditions: Enterovirus B
[22] = tested on: Poliovirus 1; experiment: Minimum inhibitory concentration required to reduce virus induced cytopathogenicity by 50% against polio type 1 virus in HeLa cell cultures; assay type: functional; conditions: Enterovirus C

## Cl.Cl.Cn1cc(NC(=O)c2cc(NC(=O)c3cc(NC=O)cn3C)cn2C)cc1C(=O)NCCC(=N)N
[1]
  MIC: > 200 µg/mL
[2]
  IC50: 30.6 µg/mL
[3]
  MIC: 70 µg/mL
[4]
  MIC: 70 µg/mL
[5]
  IC50: 27.1 µg/mL
[6]
  IC50: 28.4 µg/mL
[7]
  IC50: 22.5 µg/mL
[8]
  MIC: > 200 µg/mL
[9]
  MIC: > 200 µg/mL
[10]
  MIC: > 200 µg/mL
[11]
  MIC: > 200 µg/mL
[12]
  MIC: > 100 µg/mL
[13]
  IC50: 54.7 µg/mL
[14]
  MCC: > 200 µg/mL
[15]
  MCC: > 200 µg/mL
[16]
  IC50: 23.7 µg/mL

## Cl.Cn1cc(NC(=O)c2cc(NC(=O)C3CC3)cn2C)cc1C(=O)NCCC(=N)N
[1]
  MIC: > 100 µg/mL
[2]
  IC50: > 100 µg/mL
[3]
  MIC: 40 µg/mL
[4]
  MIC: 20 µg/mL
[5]
  IC50: > 100 µg/mL
[6]
  IC50: 7.8 µg/mL
[17]
  Inhibition: 8%
[8]
  MIC: > 100 µg/mL
[9]
  MIC: > 100 µg/mL
[18]
  MIC: > 40 µg/mL
[19]
  MIC: 20 µg/mL
[10]
  MIC: > 100 µg/mL
[11]
  MIC: > 100 µg/mL
[12]
  MIC: > 100 µg/mL
[14]
  MCC: 100 µg/mL
[15]
  MCC: > 200 µg/mL
[16]
  IC50: 26.7 µg/mL
[20]
  Inhibition: 3%

## CC[N+](CC)(CC)CC.Cn1cc(NC(=O)c2cc(NC(=O)C(Cl)Cl)cn2C)cc1C(=O)NCCC(=N)N.O=S(=O)([O-])O
[21]
  MIC: > 100 µg/mL
[1]
  MIC: > 40 µg/mL
[2]
  IC50: > 100 µg/mL
[3]
  MIC: 70 µg/mL
[4]
  MIC: 70 µg/mL
[5]
  IC50: > 100 µg/mL
[6]
  IC50: 27.2 µg/mL
[17]
  Inhibition: 28%
[8]
  MIC: > 100 µg/mL
[22]
  MIC: > 100 µg/mL
[9]
  MIC: > 200 µg/mL
[18]
  MIC: 40 µg/mL
[19]
  MIC: 40 µg/mL
[10]
  MIC: > 100 µg/mL
[11]
  MIC: > 100 µg/mL
[12]
  MIC: > 200 µg/mL
[14]
  MCC: 200 µg/mL
[15]
  MCC: > 200 µg/mL
[16]
  IC50: 24.1 µg/mL
[20]
  Inhibition: 13%

## Cl.Cl.Cn1cc(NC(=O)c2cc(NC(=O)CNC(=N)N)cn2C)cc1C(=O)NCCC(=N)N [CONGOCIDINE]
[1]
  MIC: > 200 µg/mL
[3]
  MIC: > 10 µg/mL
[4]
  MIC: > 10 µg/mL
[6]
  IC50: > 100 µg/mL
[8]
  MIC: > 100 µg/mL
[9]
  MIC: > 200 µg/mL
[10]
  MIC: > 200 µg/mL
[11]
  MIC: > 200 µg/mL
[12]
  MIC: > 10 µg/mL
[13]
  IC50: 44.7 µg/mL
[14]
  MCC: > 400 µg/mL
